Source: ChEMBL document CHEMBL4184228, “Reversed isoniazids: Design, synthesis and evaluation against Mycobacterium tuberculosis” (Bioorg Med Chem, 2018)
In brackets after ≈: the same amount, converted by molar mass.

What was measured:
[1] = system: Mycobacterium tuberculosis; assay: Growth inhibition of Mycobacterium bovis BCG infected in PBMC assessed as decrease in [3H]-uridine incorporation at <= IC20 after 72 hrs by microbeta scintillation counting analysis; format: functional, variant bovis BCG
Outline: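 PBMCs at 1.5x10^4/well; non-adherent cells are washed off after 24 h. Adherent monocytes are cultured 6 days, then infected with BCG at MOI 3 for 4 h and washed three times. Drugs are added at concentrations at or below the THP-1 IC20 for 72 h.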

[2] = system: Mycobacterium tuberculosis; assay: Antimycobacterial activity against Mycobacterium bovis BCG; format: functional; settings: variant bovis BCG

| Compound | growth inhibition (GI) [1] [%] | MIC [2] [µM] |
| --- | --- | --- |
| O=C(NNCCCN1CCC(N2c3ccccc3Sc3ccc(Cl)cc32)CC1)c1ccncc1 | >90 | 1 (≈ 0.494 µg/mL) |
| O=C(NNCCCN1c2ccccc2Sc2ccccc21)c1ccccc1 | 40 | 26.6 (≈ 9.99 µg/mL) |
| O=C(NNCCCN1c2ccccc2Sc2ccc(Cl)cc21)c1ccccc1 | 40 | 12.2 (≈ 5 µg/mL) |
| O=C(NNCCCN1c2ccccc2Sc2ccc(Cl)cc21)c1ccncc1 | >90 | 2.44 (≈ 1 µg/mL) |
| O=C(NNCCCN1c2ccccc2Sc2ccccc21)c1ccncc1 | >90 | 13.3 (≈ 5.01 µg/mL) |
| O=C(NNCCCN1c2ccccc2CCc2ccccc21)c1ccncc1 | >90 | 13.4 (≈ 5 µg/mL) |
| CN(C)CCCN1c2ccccc2Sc2ccc(Cl)cc21 [CHLORPROMAZINE] | 40 | 4 (≈ 1.28 µg/mL) |
| NNC(=O)c1ccncc1 [ISONIAZID] | >90 | 0.015 (≈ 0.00206 µg/mL) |
